Test results taken from ChEMBL document CHEMBL1141075, “4-Oxo-4,7-dihydrothieno[2,3-b]pyridines as non-nucleoside inhibitors of human cytomegalovirus and related herpesvirus polymerases” (J Med Chem, 2005).

Columns and labels:
[1] = Toxicity on uninfected African green monkey kidney cells determined in microscopic evaluation and quantitative neutral red dye uptake assay; type: cell-based; conditions: chlorocebus sabaeus, uninfected African green monkey kidney (Vero) cells
Procedure, shortened: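 Uninfected cells were seeded as subconfluent monolayers and exposed to compound for 3 days. Viability was judged both by microscopic inspection and by quantitative neutral red dye uptake, giving CC50.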

[2] = molecular target: T1, DNA polymerase catalytic subunit (Varicella-zoster virus (strain Dumas) (HHV-3) (Human herpesvirus 3), UniProt P09252); assay: Inhibition of Varicella-Zoster virus DNA polymerase (95 uL) activity in a solution containing […] HEPES (pH 7.5), incubation for 12 minutes at 26 degrees C; set-up: species or system Human alphaherpesvirus 3
T1 sequence (P09252 whole entry): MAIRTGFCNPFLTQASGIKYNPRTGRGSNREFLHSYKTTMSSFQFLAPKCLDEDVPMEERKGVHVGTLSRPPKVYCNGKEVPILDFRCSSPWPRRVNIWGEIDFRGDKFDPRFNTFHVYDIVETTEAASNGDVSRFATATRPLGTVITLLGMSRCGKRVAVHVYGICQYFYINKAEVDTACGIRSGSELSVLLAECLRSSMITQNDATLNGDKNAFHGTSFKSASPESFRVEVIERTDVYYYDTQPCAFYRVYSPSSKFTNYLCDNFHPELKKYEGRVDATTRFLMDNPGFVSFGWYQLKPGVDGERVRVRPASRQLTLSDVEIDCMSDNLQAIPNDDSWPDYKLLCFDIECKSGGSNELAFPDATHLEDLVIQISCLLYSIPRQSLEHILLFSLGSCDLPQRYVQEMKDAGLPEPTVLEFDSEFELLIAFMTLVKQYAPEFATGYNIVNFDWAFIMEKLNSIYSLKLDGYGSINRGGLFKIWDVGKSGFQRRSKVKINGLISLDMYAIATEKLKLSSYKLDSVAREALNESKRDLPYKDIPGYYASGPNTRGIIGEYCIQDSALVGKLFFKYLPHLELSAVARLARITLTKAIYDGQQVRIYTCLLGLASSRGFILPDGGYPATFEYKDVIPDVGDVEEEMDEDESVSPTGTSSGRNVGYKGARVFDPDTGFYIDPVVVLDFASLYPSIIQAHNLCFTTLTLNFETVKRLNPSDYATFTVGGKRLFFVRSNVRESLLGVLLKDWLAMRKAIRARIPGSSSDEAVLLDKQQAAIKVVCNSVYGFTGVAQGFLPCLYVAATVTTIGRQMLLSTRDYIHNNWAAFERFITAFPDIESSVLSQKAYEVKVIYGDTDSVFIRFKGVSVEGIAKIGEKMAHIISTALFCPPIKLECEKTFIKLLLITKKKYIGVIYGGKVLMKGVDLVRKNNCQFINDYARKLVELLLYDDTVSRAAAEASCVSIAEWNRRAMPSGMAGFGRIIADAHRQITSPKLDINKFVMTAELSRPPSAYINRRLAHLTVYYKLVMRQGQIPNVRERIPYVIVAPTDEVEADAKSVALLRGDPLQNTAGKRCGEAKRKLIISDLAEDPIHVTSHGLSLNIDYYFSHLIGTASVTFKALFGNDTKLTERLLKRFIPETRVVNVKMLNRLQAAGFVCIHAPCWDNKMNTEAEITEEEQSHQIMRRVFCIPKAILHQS

[3] = tested on: HFF; assay: Antiviral activity against Varicella-Zoster virus (Webster strain) grown on human foreskin fibroblast cells determined by vedduction in plaque formation upon incubation at 37 degrees C with the compound dissolved in DMSO until plaque were formed; type: functional, cell-based
Procedure, shortened: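 Monolayers of human foreskin fibroblasts were infected with about 50 PFU per well for 1 h at 37 °C. The inoculum was then replaced with DMEM containing 10% FBS, 0.8% carboxymethyl cellulose and diluted compound from 200-fold DMSO stocks. Plates were incubated at 37 °C until plaques formed. Plaques were counted microscopically or after 0.1% crystal violet staining. IC50 came from linear regression of % inhibition versus untreated controls.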

[4] = molecular target: T2, DNA polymerase catalytic subunit (Human cytomegalovirus (strain AD169) (HHV-5) (Human herpesvirus 5), UniProt P08546); assay: Inhibition of human cytomegalovirus DNA polymerase (95 uL) activity in a solution containing […] HEPES (pH 7.5), incubation for 12 minutes at 26 degrees C; set-up: species or system Human betaherpesvirus 5
T2 sequence (P08546 whole entry): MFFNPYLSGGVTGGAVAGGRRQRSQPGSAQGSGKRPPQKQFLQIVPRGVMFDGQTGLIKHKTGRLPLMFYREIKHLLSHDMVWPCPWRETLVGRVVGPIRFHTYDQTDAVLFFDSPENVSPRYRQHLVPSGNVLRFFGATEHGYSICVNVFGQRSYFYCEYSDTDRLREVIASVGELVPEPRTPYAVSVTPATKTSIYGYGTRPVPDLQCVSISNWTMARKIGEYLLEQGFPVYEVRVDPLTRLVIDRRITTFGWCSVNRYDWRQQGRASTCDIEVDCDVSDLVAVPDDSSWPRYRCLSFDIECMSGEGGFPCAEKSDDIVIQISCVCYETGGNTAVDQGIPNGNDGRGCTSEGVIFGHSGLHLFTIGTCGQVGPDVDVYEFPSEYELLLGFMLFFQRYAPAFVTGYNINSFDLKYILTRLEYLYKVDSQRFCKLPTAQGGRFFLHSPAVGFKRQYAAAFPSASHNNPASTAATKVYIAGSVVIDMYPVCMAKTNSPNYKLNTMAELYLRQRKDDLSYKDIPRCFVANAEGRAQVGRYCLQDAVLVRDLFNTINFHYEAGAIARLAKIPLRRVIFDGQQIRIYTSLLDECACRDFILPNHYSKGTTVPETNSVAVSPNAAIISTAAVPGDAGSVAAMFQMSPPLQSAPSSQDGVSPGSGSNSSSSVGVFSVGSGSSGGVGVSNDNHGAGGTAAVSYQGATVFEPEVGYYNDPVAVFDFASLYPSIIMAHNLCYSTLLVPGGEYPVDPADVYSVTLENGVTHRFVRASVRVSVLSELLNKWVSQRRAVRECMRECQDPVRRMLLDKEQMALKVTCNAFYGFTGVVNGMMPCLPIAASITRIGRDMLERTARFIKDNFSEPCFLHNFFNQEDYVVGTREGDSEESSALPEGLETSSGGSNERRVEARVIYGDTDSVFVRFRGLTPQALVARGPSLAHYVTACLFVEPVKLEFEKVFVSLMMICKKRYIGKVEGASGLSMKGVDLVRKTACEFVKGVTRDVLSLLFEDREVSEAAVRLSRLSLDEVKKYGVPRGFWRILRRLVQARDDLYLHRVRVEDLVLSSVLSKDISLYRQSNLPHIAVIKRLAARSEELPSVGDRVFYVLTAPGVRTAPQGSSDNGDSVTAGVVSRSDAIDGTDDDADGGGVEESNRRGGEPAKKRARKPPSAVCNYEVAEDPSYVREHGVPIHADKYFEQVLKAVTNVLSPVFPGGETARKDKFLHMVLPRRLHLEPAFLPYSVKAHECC

Structure (SMILES) | CC50 [1] | IC50 [2] | IC50 [3] | IC50 [4]
Cn1cc(C(=O)NCc2ccc(Cl)cc2)c(=O)c2cc(CN3CCOCC3)sc21 | > 100000 nM | 770 nM | 770 nM | 
Cn1cc(C(=O)NCc2ccc(Cl)cc2)c(=O)c2cc(CN3CCOCC3)ccc21 | > 100000 nM |  | 340 nM | 700 nM
O=C(NCc1ccc(Cl)cc1)c1cnc2ccc(CCCO)cc2c1O | > 100000 nM | 70 nM | 170 nM | 400 nM
